Measurements as given in ChEMBL document CHEMBL1139252, “Inhibition of purple acid phosphatase with alpha-alkoxynaphthylmethylphosphonic acids” (Bioorg Med Chem Lett, 2009).

Tests used:
[1] = target: T1, Fe(3+)-Zn(2+) purple acid phosphatase (Phaseolus vulgaris, UniProt P80366); experiment: Inhibition of red kidney bean PAP at pH 6.2
T1 sequence (P80366 whole entry): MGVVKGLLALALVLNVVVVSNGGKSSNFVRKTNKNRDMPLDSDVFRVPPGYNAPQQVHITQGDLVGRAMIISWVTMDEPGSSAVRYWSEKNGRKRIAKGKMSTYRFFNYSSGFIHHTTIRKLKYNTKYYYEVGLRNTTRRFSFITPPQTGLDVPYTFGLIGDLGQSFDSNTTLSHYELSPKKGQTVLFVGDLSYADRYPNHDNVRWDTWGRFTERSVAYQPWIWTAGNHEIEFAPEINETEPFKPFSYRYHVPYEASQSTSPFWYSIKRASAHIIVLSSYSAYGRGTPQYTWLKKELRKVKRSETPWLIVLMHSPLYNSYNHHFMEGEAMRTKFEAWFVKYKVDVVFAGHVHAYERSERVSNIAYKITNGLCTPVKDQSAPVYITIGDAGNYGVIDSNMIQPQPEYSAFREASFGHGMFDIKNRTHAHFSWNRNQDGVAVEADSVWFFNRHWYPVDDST
Procedure, shortened: (§1)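 Each enzyme was run at its own pH optimum: red kidney bean PAP at pH 6.2 and pig PAP at pH 4.9. IC50 values were determined experimentally. Separate inhibition constants were derived for binding to the free enzyme and to the enzyme–substrate complex.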

[2] = Inhibition of human PAP
[3] = Inhibition of pig PAP at pH 4.9; parameters: species or system Sus scrofa; procedure, shortened: as §1

| IC50 [1] [µM] | IC50 [3] [µM] | Compound | IC50 [2] [µM] |
| --- | --- | --- | --- |
| – | – | O=C(c1ccccc1)C(C(=O)c1ccccc1)(c1cccc2ccccc12)P(=O)(O)O | 1.4 |
| 100 | 30 | CCCCCCCCOC(c1cccc2ccccc12)P(=O)(O)O (racemic) | – |
| 8 | 20 | CCCCCCCCCCOC(c1cccc2ccccc12)P(=O)(O)O (racemic) | – |
| 1000 | 430 | CCCCCCOC(c1cccc2ccccc12)P(=O)(O)O (racemic) | – |

| Compound | IC50 [1] [µM] | IC50 [3] [µM] | IC50 [2] [µM] |
| --- | --- | --- | --- |
| O=P(O)(O)C(O)c1cccc2ccccc12 (stereo not given) | 5000 | – | – |
| O=P(O)(O)Cc1cccc2ccccc12 | > 7000 | – | 30 |
